Screens deposited in PubChem by Broad Institute.
The list is not random: actives were taken first. Their share in the collection is about 1.7%.
F508del corr: correctors of CFTR F508del function in bronchial epithelial cells; hit rate 0.36% among 350,000; CFBE cells, YFP halide quenching; stimulated with forskolin plus potentiator P3; % fluorescence drop versus neutral controls; activity (quench increase), % at 7.58 µM;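 active means mean added fluorescence quench of at least 8% versus neutral control, with both replicates also reaching 8%; inconclusive means only one of the mean or replicate conditions met; inactive means mean below 8% and not both replicates reaching 8%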;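 further: cells transiently co-express mutant CFTR-F508del with the halide-sensitive YFP; corrector assay measuring rescue of mutant channel to the surface after 24 h compound exposure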
CAL PDZ FP-1: human CAL PDZ-peptide interaction inhibition. inhibition, % at 20 µM. AID 504414. hit rate 0.02% among 330,000. Q9HD26. purified CAL PDZ, TMR-peptide fluorescence polarization, 1 h;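 active means highest replicate inhibition of at least 40%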;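 further: plate controls were DMSO neutral control wells for no effect and unlabeled competitor peptide control wells for full effect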
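Control set: unlabelled peptide and DMSO controls / Material: purified CerCALP PDZ construct / Timing: 1 h incubation at room temperature before polarization reading / Doses: 20 µM, one dose / Detection: fluorescence polarization (mP)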
CAL PDZ FP-2: CAL PDZ (human) peptide binding inhibition; inhibition, % at 24.9 µM; purified CAL PDZ, TMR-peptide fluorescence polarization, 1 h; hit rate 0.92% among 300,000; AID 602252; Q9HD26;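 active means mean inhibition of at least 30% with at least half of replicates also reaching 30%; inconclusive means no clear call, values can overlap the other calls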;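 further: 0% = DMSO neutral control and 100% = excess unlabeled competitor peptide PRC23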
PGC1a acetyl inh: modulators of PGC1a acetylation; AID 651687; U2OS PGC1a acetylation, AlphaScreen anti-acetyl-lysine; with virally co-expressed GCN5 acetyltransferase; hit rate 0.17% among 350,000; inhibition, % at 15.6 µM;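 active means every replicate shows inhibition of at least 40%; inconclusive means mean inhibition at least 40% but some replicate below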;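 further: 0% = neutral control wells and 100% = positive control wells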
ARNT-TACC3 inh: disruptors of human ARNT/TACC3 interaction; Q9Y6A5; AlphaScreen His-ARNT PAS-B/GST-TACC3 binding, luminescence; TACC3 fragment carries E629A point mutation; inhibition, % at 9.99 µM; hit rate 0.66% among 390,000;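 active means mean inhibition of replicates at least 50% and at least half of replicates each reaching 50%; inconclusive means half or more replicates reach 50% but mean below 50%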;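 further: 0% = complete ARNT plus TACC3 wells and 100% = ARNT alone without TACC3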
miR-122 sensor: blocks miR-122 activity in Huh7 sensor cells; activation (reporter increase), % at 12.5 µM; Huh7 miR-122 Renilla luciferase sensor, 48 h; neutral wells = 0, positive control = 100; hit rate 0.3% among 340,000;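 active means mean replicate activation score at least 90 and every replicate individually at or above 90; inconclusive means only one of the two criteria met; inactive means neither criterion met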;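 further: higher luciferase means less miR-122 activity so hits act as miR-122 inhibitors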
* hit, by the source's call; ? = inconclusive; . = no result shown; + = active, no number; [ ] = dose if it differs, or a comment.

SMILES	F508del corr	CAL PDZ FP-1	CAL PDZ FP-2	PGC1a acetyl inh	ARNT-TACC3 inh	miR-122 sensor
O=C(Cc1cccc2ccccc12)Nc1cc(C(=O)O)cc(C(=O)O)c1	-3.1	-0.6	44.2*	-11.5	-1.5	-0.4
CC(=O)c1ccc(Oc2ncnc(N)c2[N+](=O)[O-])cc1	3.1	-0.5	-2.0	.	-2.4	-9.0
S=C(NCc1ccccc1)NCc1ccccc1	-1.9	-2.9	-0.9	-3.3	-5.3	.
O=C(C[C@H]1C[C@@H]2c3cc(NC(=O)C4CCOCC4)ccc3O[C@@H]2[C@@H](CO)O1)NCC1CC1	1.2	.	.	8.9	-11.0	8.2[16.7 µM]
COC(=O)c1c(NC(=O)c2ccco2)sc2c1CCC2	.	-0.9	-1.4	-14.0	1.1	14.4
CCCC(=O)Nc1ccc2c(c1)C(=O)N(C)[C@@H]1CC[C@H](CC(=O)NCC3CCCCC3)O[C@@H]1CO2	1.5	.	.	-14.3	2.3	-2.1[16.7 µM]
Cc1ccc(S(=O)(=O)NCCN(CCNS(=O)(=O)c2ccc(C)cc2)S(C)(=O)=O)cc1	.	-0.6	52.1*	0.8	-8.6	11.6
CCOc1ccc2nc(N3CCCC(C(=O)NCCCN4CCCCC4)C3)sc2c1 (stereo unspecified)	0.7	-2.4	1.7	-3.8	-2.9	2.0
CC(C)NC(=O)Nc1ccc2c(c1)C(=O)N([C@@H](C)CO)C[C@@H](C)[C@H](CN(C)Cc1ccc(C(=O)O)cc1)OCCCC[C@@H](C)O2	0.2	.	.	4.6	-7.4	5.7[16.7 µM]
O=C(C[C@H]1CC[C@@H](NC(=O)CCN2CCCCC2)[C@@H](CO)O1)NCc1ccc(Cl)c(Cl)c1	2.4	.	.	-7.0	-9.0	1.9[16.7 µM]
O=c1cnnc(N/N=C/c2cccs2)[nH]1	-1.9	-0.5	10.5	.	62.4*	-1.0
COc1ccccc1S(=O)(=O)N[C@@H]1CC[C@@H](CC(=O)NCc2cc(F)cc(F)c2)O[C@@H]1CO	0.6	.	.	2.5	.	.
Cc1nnsc1C(=O)NC1CCCc2c1cnn2-c1ccc(C(C)(C)C)cc1 (stereo unspecified)	-1.3	-1.3	59.6*	8.4	-1.3	-6.2
C[C@H]1CN([C@@H](C)CO)C(=O)c2cc(NC(=O)C3CCCCC3)ccc2O[C@@H]1CN(C)C(=O)Nc1ccc(F)cc1	0.1	.	.	.	-7.1	-1.2[16.7 µM]
Cc1ccc(CNC(=O)CSc2ccc(-c3ccccn3)nn2)cc1	0.3	-2.2	-0.2	14.4	37.6	.
COc1cccc(CNC(=O)C[C@@H]2CC[C@@H](NC(=O)C3CCC3)[C@H](CO)O2)c1	-0.4	.	.	-0.8	7.4	.
COc1ccc(-c2cnc3c(c2)C(=O)N([C@H](C)CO)C[C@@H](C)[C@@H](CN(C)C(=O)Nc2c(C)noc2C)O3)cc1	1.3	.	.	43.5*	-1.3	.
CN(C)S(=O)(=O)N1CCN(c2ccc([N+](=O)[O-])c(NC3CC3)c2)CC1	2.5	-2.1	-7.0	-4.6	0.5	0.1
O=c1[nH]c(=S)[nH]c2c1C(c1ccc(Br)cc1)c1c([nH]c(=S)[nH]c1=O)O2	-1.0	.	31.0*	-0.4	-8.0	-4.6
O=C1OC2(CCCCC2)OC(=O)C1=CNc1nccs1	.	-0.6	-4.4	31.7	.	-2.7
CC(C)(C)c1ccc(C(=O)NCCC(=O)NNC(=O)COc2ccc(F)cc2)cc1	-0.3	0.2	33.0*	-2.3	.	-4.9
CN(C)CCC(C(=O)c1ccccc1)c1ccccn1 (stereo unspecified)	.	0.0	85.4*	0.4	-2.6	-4.3
CC1=C(C(=O)N(C)C)CC(CC(=O)NCc2cccc3ccccc23)C(=O)N1CCCN1CCCC1=O (stereo unspecified)	8.3*	.	.	6.8	.	2.2
N#Cc1cccc(-c2ccc(C3[C@H]4CNC[C@@H]3N4Cc3ccc4c(c3)OCO4)cc2)c1 (stereo partly specified)	1.9	.	.	-10.2	.	.
COc1ccc(NC(=O)Cc2c(F)cccc2Cl)c(OC)c1	.	-0.9	-5.7	7.9	1.3	2.0
SMILES	F508del corr	CAL PDZ FP-1	CAL PDZ FP-2	PGC1a acetyl inh	ARNT-TACC3 inh	miR-122 sensor
CN(C)Cc1c(C(=O)N/N=C/c2ccc(OCc3c(F)cccc3Cl)cc2)nnn1-c1nonc1N	-1.7	2.4	76.6*	38.4	2.7	3.0
O=C(CCNC(=O)c1ccc(Br)cc1)NNC(=O)COc1ccccc1F	0.7	-0.3	0.1	.	-8.6	.
COc1cc(S(=O)(=O)NC2CCCCC2)c(C)cc1C	-0.1	0.3	.	-9.3	-15.1	163.1*
O=C(O)CSc1cc(NS(=O)(=O)c2ccc(Br)cc2)c2ccccc2c1O	1.2	42.3*	13.4	.	97.2*	-1.0
O=[N+]([O-])c1cccc(N/N=C/c2cc([N+](=O)[O-])ccc2O)c1	-1.2	.	-7.8	4.1	.	.
COc1ccc(C2=CSC3=C(C(=O)c4cccc(S(=O)(=O)N(C)C)c4)CCN23)cc1	.	.	95.7*	-3.7	-3.6	-1.5
O=C(Oc1c(CN2CCOCC2)cc(Cl)c2cccnc12)c1ccc(F)cc1	.	22.5	.	18.2	64.8*	-40.1
COc1c(C=O)c2c(c(OC)c1OC)-c1ccc(OC)c(=O)cc1C(NC(C)=O)CC2 (stereo unspecified)	11.2*	-0.4	-2.0	.	8.8	.
Cc1noc(C)c1NC(=O)N[C@H]1CC[C@@H](CC(=O)Nc2ccc(-c3ccccc3)cc2)O[C@@H]1CO	-2.5	.	.	-6.9	9.7	4.6[16.7 µM]
CC(=O)N[C@H]1CC[C@@H](CCNC(=O)C2CCCC2)O[C@@H]1CO	0.6	.	.	-1.6	-8.1	-8.9[16.7 µM]
O=C(N[C@H]1C=C[C@H](CC(=O)N2CCOCC2)O[C@@H]1CO)c1ccc2c(c1)OCO2	0.7	.	.	-3.5	-1.8	.
O=[N+]([O-])c1ccc(N2CCCC2)cc1NC1CC1	-2.2	-0.8	35.6*	-10.3	0.8	-10.6
Nc1nnc(N)c2ccccc12	2.5	-0.6	57.2*	6.7	0.4	.
CC(=NNC(=S)N1CCN(c2ccccn2)CC1)c1nccs1	.	-0.9	-2.4	.	66.2*	.
C[C@@H]1CCCCO[C@H](CN(C)S(=O)(=O)c2cccs2)[C@@H](C)CN([C@@H](C)CO)C(=O)c2cc(NS(C)(=O)=O)ccc2O1	0.5	.	.	4.3	+	11.8[16.7 µM]
O=C(Cc1cccc2ccccc12)Nc1ccc(OC(F)F)c(Cl)c1	.	-0.5	0.3	0.2	-5.8	94.0*
C[C@H](CO)N1C[C@H](C)[C@@H](CN(C)C(=O)Nc2ccc3c(c2)OCO3)Oc2ccc(N(C)C)cc2C1=O	-1.7	.	.	-11.9	10.0*	13.1[16.7 µM]
Cc1nn(C)cc1NC(=O)C[C@@H]1CC[C@H]2[C@H](COc3ccc(NC(=O)C4CCC4)cc3C(=O)N2C)O1	-1.2	.	.	-2.3	.	5.0[16.7 µM]
C#CC(=O)N(c1ccc(OC)cc1OC)C(C(=O)NC1CCCC1)c1cccs1 (stereo unspecified)	-1.4	0.4	4.5	94.5*	-7.4	-31.5
O=C(C[C@@H]1CC[C@H]2[C@@H](COC[C@H](O)CN2S(=O)(=O)c2cccc(Cl)c2)O1)Nc1ccc(-c2ccccc2)cc1	2.8	.	.	-2.8	16.0	-2.8[16.7 µM]
COc1ccc(S(=O)(=O)N2CCN(C(=O)c3ccco3)CC2)c(C)c1C	-0.8	6.6	74.8*	-25.3	-3.8	-7.7
CCCC(=O)Nc1ccc2c(c1)OC[C@H](C)N(CC1CCCC1)C[C@H](C)[C@H](OC)CN(C)C2=O	0.0	.	.	8.3	-0.6	-6.8[16.7 µM]
Cc1ccc2c(c1)c1ncnc(N3CCN(c4ccccc4)CC3)c1n2C	.	-1.1	-2.8	2.7	-10.7	-3.8
